Here are results for three compounds from ChEMBL document CHEMBL5634114, “Galantamine-memantine hybrids for Alzheimer's disease: The influence of linker rigidity in biological activity and pharmacokinetic properties” (Eur J Med Chem, 2023).

≈ marks a conversion by molar mass, not a printed value.

The term clearance denotes the rate of elimination divided by the concentration. Broadly, the Tmax is the time at which the peak concentration occurs. One may read the IC50 as the concentration at which inhibition is half-maximal. Usually half-life stands for how long it takes for the measured level to halve. The Vd is a proportionality between amount in the body and measured concentration, not a real space. Higher therefore signals extensive tissue distribution. By AUC is commonly meant the area under the concentration-time curve, a measure of exposure. A higher AUC goes with high exposure. The term Cmax denotes the peak of the concentration-time curve.

Series [1] can be described thus: Clearance in CD-1 mouse at 3 mg/kg, iv measured for 240 mins. It is filed as ADME, organism-based. Conditions: in vivo. The gist of the method: (§1)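 Male CD1 mice (22–24 g) dosed IV at 3 mg/kg in PEG400/Tween 80/saline 10/10/80 v/v. Three animals per time point. Blood taken at 0, 5, 30, 60, 120 and 240 min. Plasma extracted with cold CH3CN plus internal standard and quantified by LC-MS/MS (MRM) against a 1 nM–10 µM calibration curve in blank plasma. Parameters were obtained by fitting the plasma concentration–time profile.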

Series [2] in a line: Tmax in CD-1 mouse at 3 mg/kg, iv measured for 240 mins. Conditions: in vivo. It is filed as ADME, organism-based. The gist of the method:
as §1

The target in another series is Acetylcholinesterase (Homo sapiens, UniProt P22303). Briefly: Inhibition of recombinant human AChE using acetylthiocholine as substrate preincubated for 20 mins followed by substrate addition measured for 3 mins by Ellman's method. The gist of the method: (§2)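 Ellman assay at 37 °C in 0.1 M phosphate buffer pH 8.0 with 340 µM DTNB and 0.02 U/mL enzyme (recombinant human AChE or human serum BChE). Inhibitor at increasing concentrations was preincubated with enzyme for 20 min before adding 550 µM acetylthiocholine (AChE) or butyrylthiocholine (BChE). Absorbance at 412 nm was monitored for 3 min, with a blank lacking enzyme. Triplicates; IC50 from log concentration–inhibition curves; at least two experiments.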
Acetylcholinesterase, sequence (P22303 whole entry): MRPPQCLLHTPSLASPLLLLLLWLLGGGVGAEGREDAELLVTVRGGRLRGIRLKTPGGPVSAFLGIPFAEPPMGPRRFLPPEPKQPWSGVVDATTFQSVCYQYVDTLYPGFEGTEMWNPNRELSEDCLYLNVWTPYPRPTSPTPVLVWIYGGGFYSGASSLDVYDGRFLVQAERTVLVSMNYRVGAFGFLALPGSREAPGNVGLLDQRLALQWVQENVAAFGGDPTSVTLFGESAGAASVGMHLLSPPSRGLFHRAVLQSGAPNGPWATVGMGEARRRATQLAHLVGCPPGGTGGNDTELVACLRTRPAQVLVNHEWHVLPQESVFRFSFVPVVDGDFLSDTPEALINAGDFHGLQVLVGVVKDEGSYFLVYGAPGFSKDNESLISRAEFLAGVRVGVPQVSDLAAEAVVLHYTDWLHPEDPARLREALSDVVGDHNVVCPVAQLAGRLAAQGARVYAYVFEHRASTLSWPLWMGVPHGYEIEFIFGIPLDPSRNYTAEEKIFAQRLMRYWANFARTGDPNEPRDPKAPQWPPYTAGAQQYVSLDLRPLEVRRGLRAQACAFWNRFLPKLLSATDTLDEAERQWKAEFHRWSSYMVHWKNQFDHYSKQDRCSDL
In general terms: Ellman's reagent forms a yellow product with free thiols.

Series [3] can be described thus: Metabolic stability in mouse plasma assessed as half life at 2 uM incubated for 2 hrs by LC-MS/MS analysis. It is filed as ADME, cell-free. The gist of the method:
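Compound at 2 µM final (0.5% DMSO) in prewarmed mouse plasma at 37 °C. Samples taken at 0, 5, 15, 30, 60 and 120 min were quenched in cold CH3CN with internal standard, centrifuged, diluted with water and analyzed by LC-MS/MS (MRM, positive ESI). Half-life calculated from the time course.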

The nature of series [4]: Volume of distribution in CD-1 mouse at 3 mg/kg, iv measured for 240 mins. Conditions: in vivo. It is filed as ADME, organism-based. The gist of the method: as §1
Series [5] is described as follows: Aqueous kinetic solubility in PBS at 250 uM incubated for 24 hrs […]. It is filed as physicochemical. Conditions: read-out: Kinetic_solubility.
Series [6] can be described thus: Drug concentration in brain of in CD-1 mouse at 3 mg/kg, iv measured for 240 mins. It is filed as ADME, organism-based. Conditions: read-out: Ct. The procedure, abridged:
(§3)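 Male CD1 mice dosed IV at 3 mg/kg in PEG400/Tween 80/saline 10/10/80. Three mice per time point. Whole brains were homogenized in 4 vol PBS:protease inhibitor (100:1), extracted with cold CH3CN plus internal standard and measured by LC-MS/MS (MRM) against a 1 nM–10 µM calibration in naïve brain homogenate. Levels were normalized per 100 mg brain/mL, with protein content checked by BCA.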

Series [7] can be described thus: Drug concentration in brain of in CD-1 mouse at 3 mg/kg, iv measured for 120 mins. It is filed as ADME, organism-based. Conditions: read-out: Ct. The gist of the method:
as §3

Series [8] in a line: AUC in CD-1 mouse at 3 mg/kg, iv measured for 240 mins. It is filed as ADME, organism-based. Conditions: in vivo. The gist of the method: as §1
For series [9], the target named is Glutamate NMDA receptor; Grin1/Grin2a (Rattus norvegicus, UniProt P35439+Q00959). The series can be described thus: Inhibition of NMDA/glycine-activated rat GluN1/Glu2A expressed in xenopus laevis oocytes at -75 mV holding potential by voltage clamp method. It is filed as cell-based, Oocyte. The gist of the method:
(§4)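 Xenopus oocytes (stage IV–V) were injected with GluN1 plus GluN2A or GluN1 plus GluN2B cRNA (1:1) and kept 3–4 days at 18 °C. Two-electrode voltage clamp was run in saline with 2 mM CaCl2, pH 7.5. Currents were evoked by 100 µM NMDA plus 10 µM glycine, with compound co-applied at 0.01–100 µM in 10-fold steps. […] The selectivity index is the GluN1/2A IC50 divided by the GluN1/2B IC50.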

Series [10] can be described thus: Metabolic stability in mouse liver microsomes assessed as half life at 5 uM preincubated for 15 mins followed by NADPH/G6P/G6PDH measured for 1 hr by LC-MS/MS analysis. It is filed as ADME, Microsome. Conditions: time 75 min. The gist of the method: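 Mouse liver microsomes with compound at 5 µM final (0.1% DMSO) in 0.1 M Tris-HCl pH 7.5, preincubated 15 min at 37 °C. NADPH, G6P, G6PDH and MgCl2 were then added and incubation continued for 1 h. Samples at 0, 5, 15, 30 and 60 min were quenched in cold CH3CN with internal standard and analyzed by LC-MS/MS. A no-cofactor microsome control was run at 0 and 60 min.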
A general note: Microsomes from liver hold many membrane-bound enzymes, among them those of drug oxidation.

Series [11] is described as follows: Metabolic stability in mouse liver microsomes assessed as half life at 5 uM preincubated for 15 mins followed by UDPGA/D-saccharic acid lactone measured for 1 hr by LC-MS/MS analysis. Conditions: time 75 min. It is filed as ADME, Microsome. The gist of the method:
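Mouse liver microsomes with alamethicin and compound at 5 µM final (0.1% DMSO) in 0.1 M Tris-HCl pH 7.5, preincubated 15 min at 37 °C. UDPGA, p-saccharic acid lactone and MgCl2 were then added and incubation continued for 1 h. Samples at 0, 5, 15, 30 and 60 min were quenched in cold CH3CN with internal standard and analyzed by LC-MS/MS. A no-cofactor control was run at 0 and 60 min.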

Series [12] addresses Glutamate NMDA receptor; Grin1/Grin2b (Rattus norvegicus, UniProt P35439+Q00960). The series can be described thus: Inhibition of NMDA/glycine-activated rat GluN1/Glu2B expressed in xenopus laevis oocytes at -75 mV holding potential by voltage clamp method. It is filed as cell-based, Oocyte. The procedure, abridged: as §4
The nature of series [13]: Drug concentration in brain of in CD-1 mouse at 3 mg/kg, iv measured for 60 mins. It is filed as ADME, organism-based. Conditions: read-out: Ct. The procedure, abridged: as §3
The nature of series [14]: Cmax in CD-1 mouse at 3 mg/kg, iv measured for 240 mins. Conditions: in vivo. It is filed as ADME, organism-based. The procedure, abridged: as §1
A short description of series [15]: Drug concentration in brain of in CD-1 mouse at 3 mg/kg, iv measured for 30 mins. It is filed as ADME, organism-based. Conditions: read-out: Ct. The gist of the method: as §3
For another series, the species on record is Rattus norvegicus. The series can be described thus: Selectivity index, ratio of IC50 for NMDA/glycine-activated rat GluN1/Glu2A expressed in xenopus laevis oocytes to IC50 for NMDA/glycine-activated rat GluN1/Glu2B expressed in xenopus laevis oocytes. It is filed as cell-based. The procedure, abridged:
as §4

For the next series, the target named is Cholinesterase (Homo sapiens, UniProt P06276). The series can be described thus: Inhibition of human serum BChE using butyrylthiocholine as substrate preincubated for 20 mins followed by substrate addition measured for 3 mins by Ellman's method. It is filed as cell-free. The gist of the method:
as §2

Series [16] in a line: Half life in CD-1 mouse at 3 mg/kg, iv measured for 240 mins. Conditions: in vivo. It is filed as ADME, organism-based. The procedure, abridged:
as §1

Glutamate NMDA receptor; Grin1/Grin2a, sequence (Q00959 whole entry, other chains not shown): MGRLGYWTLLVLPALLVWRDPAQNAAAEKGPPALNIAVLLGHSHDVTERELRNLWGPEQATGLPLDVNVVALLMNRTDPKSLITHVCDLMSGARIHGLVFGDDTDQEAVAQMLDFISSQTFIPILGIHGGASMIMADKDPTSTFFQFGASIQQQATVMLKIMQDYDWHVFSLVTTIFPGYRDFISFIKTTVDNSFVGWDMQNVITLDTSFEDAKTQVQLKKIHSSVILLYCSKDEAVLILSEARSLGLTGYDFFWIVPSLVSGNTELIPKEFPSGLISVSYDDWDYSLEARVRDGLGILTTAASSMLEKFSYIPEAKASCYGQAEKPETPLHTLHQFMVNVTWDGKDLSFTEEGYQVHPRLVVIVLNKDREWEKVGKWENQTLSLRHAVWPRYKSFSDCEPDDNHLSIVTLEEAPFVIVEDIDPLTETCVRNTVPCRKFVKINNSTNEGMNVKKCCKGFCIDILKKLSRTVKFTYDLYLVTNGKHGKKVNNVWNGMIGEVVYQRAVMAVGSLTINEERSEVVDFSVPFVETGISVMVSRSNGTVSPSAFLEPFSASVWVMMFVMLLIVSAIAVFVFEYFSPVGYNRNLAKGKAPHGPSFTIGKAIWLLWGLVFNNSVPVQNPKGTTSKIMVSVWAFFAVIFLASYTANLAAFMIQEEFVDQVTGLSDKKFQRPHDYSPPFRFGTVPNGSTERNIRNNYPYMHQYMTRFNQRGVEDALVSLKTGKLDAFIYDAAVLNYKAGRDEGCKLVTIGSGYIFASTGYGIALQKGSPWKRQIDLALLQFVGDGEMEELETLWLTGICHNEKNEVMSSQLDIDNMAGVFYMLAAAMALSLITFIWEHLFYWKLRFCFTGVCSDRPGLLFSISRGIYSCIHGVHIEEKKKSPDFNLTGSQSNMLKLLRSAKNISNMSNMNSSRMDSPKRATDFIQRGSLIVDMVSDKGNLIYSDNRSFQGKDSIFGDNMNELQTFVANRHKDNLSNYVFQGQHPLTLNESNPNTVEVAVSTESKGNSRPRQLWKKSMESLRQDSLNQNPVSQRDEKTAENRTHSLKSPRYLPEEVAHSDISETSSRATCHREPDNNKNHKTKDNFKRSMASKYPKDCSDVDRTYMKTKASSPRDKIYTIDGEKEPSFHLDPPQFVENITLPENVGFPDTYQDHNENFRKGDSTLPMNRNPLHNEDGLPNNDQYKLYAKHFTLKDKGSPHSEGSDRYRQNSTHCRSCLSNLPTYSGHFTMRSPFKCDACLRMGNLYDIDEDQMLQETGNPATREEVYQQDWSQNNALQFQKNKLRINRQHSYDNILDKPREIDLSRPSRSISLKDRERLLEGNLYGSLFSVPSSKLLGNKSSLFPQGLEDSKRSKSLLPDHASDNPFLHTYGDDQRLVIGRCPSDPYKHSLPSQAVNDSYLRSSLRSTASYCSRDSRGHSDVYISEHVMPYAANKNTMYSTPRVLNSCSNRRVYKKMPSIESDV
Glutamate NMDA receptor; Grin1/Grin2b, sequence (Q00960 whole entry, other chains not shown): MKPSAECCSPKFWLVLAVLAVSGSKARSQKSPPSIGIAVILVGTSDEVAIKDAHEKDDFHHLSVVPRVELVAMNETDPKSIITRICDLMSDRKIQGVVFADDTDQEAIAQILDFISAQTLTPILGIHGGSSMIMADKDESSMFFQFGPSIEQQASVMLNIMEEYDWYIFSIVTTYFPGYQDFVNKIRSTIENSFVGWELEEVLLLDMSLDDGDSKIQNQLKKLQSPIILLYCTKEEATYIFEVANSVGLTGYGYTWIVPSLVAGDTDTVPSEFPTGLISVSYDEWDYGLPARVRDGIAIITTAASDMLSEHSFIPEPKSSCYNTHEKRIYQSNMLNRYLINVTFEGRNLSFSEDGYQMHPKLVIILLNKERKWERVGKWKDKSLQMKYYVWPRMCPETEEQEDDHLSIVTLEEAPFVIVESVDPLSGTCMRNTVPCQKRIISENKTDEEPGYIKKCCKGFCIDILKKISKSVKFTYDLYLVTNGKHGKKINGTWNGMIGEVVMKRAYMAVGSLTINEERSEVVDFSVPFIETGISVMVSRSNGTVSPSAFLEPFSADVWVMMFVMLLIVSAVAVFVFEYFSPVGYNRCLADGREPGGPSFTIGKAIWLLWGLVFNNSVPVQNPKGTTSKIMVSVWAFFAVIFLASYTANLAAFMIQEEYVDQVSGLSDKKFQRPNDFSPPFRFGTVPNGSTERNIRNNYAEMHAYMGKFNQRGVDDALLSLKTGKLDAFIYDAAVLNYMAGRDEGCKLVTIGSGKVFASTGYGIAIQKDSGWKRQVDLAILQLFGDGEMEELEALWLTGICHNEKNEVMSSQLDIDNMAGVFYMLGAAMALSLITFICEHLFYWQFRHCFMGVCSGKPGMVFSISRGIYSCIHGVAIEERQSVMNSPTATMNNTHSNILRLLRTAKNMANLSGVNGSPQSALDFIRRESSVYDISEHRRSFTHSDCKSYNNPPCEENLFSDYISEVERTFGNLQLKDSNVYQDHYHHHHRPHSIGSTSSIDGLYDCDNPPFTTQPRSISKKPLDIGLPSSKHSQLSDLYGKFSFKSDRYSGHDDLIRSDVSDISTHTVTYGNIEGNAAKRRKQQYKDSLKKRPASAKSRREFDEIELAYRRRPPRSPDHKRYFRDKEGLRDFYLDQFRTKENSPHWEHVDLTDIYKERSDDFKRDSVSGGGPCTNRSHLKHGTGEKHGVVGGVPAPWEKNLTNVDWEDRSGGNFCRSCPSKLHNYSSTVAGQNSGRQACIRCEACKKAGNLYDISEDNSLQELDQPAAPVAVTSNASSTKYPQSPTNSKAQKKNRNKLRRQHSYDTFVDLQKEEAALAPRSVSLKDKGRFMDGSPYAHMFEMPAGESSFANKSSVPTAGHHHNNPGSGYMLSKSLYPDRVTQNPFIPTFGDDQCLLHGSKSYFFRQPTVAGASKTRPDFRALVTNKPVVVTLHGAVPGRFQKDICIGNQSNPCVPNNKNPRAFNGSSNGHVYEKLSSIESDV
Cholinesterase, sequence (P06276 whole entry): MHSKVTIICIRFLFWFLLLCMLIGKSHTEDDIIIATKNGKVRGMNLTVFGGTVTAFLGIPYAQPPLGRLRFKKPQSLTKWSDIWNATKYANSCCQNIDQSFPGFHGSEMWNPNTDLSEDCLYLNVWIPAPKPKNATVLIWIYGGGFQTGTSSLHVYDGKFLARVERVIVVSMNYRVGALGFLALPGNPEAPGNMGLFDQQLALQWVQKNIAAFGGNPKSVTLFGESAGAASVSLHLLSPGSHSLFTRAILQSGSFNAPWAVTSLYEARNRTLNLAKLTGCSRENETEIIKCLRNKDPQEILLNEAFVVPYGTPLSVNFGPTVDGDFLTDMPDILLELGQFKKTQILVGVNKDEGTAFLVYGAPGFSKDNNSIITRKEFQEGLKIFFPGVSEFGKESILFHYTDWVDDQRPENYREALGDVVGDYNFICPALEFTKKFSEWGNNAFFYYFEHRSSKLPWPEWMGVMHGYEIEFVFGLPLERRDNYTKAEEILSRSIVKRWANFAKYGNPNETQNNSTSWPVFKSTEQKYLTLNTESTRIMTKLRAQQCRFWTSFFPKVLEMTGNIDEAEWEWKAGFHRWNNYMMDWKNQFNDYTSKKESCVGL

`COc1ccc2c3c1O[C@H]1C[C@@H](O)C=C[C@@]31CCN(C/C=C/CNC13CC4CC(C)(CC(C)(C4)C1)C3)C2` showed a clearance in [1] of 161 mL/min/kg. Further, the Tmax in [2] was 5 min. Further, the IC50 was 0.115 µM on Acetylcholinesterase, 14.5 µM in series [9], 1.32 µM in series [12] and 0.421 µM against Cholinesterase. Also, the half-life at 2 µM in [3] is greater than 2 h. The compound further returned a Vd in series [4] of 19 L/kg. The solubility kinetic at 24 h, 250 µM in series [5] came to 237 µM (≈ 120 µg/mL). The concentration at 4 h in series [6] turned out to be 96 ng/g. Also, the concentration at 2 h in series [7] is 243 ng/g. In series [8], this compound showed an AUC at 4 h of 280 ng·h/mL. Also, the half-life at 5 µM was 0.75 h in [10] and greater than 1 h in [11]. The concentration at 1 h in series [13] turned out to be 256 ng/g. The compound also gave a Cmax in series [14] of 202 ng/mL. For the same compound, the concentration at 0.5 h in [15] came to 281 ng/g. In the series filed under Rattus norvegicus, the Ratio IC50 was determined as 11. Further, in series [16], the half-life worked out at 1.37 h.
For the compound `COc1ccc2c3c1O[C@H]1C[C@@H](O)C=C[C@@]31CCN(CC#CCNC13CC4CC(C)(CC(C)(C4)C1)C3)C2`, the IC50 at Acetylcholinesterase came to 0.762 µM; in series [9], 11.6 µM; in series [12], 15.5 µM; at Cholinesterase, 5.08 µM. Besides, the half-life at 2 µM in [3] is greater than 2 h. In addition, the solubility kinetic at 24 h, 250 µM in series [5] worked out at 230 µM (≈ 116 µg/mL). In addition, the half-life at 5 µM in series [10] is less than 0.0833 h. Also, the Ratio IC50 in the series listed under Rattus norvegicus was determined as 0.75.
`COc1ccc2c3c1O[C@H]1C[C@@H](O)C=C[C@@]31CCN(CCCCNC13CC4CC(C)(CC(C)(C4)C1)C3)C2` came in with a clearance in series [1] of 43 mL/min/kg. Further, the Tmax in series [2] was 5 min. In addition, the IC50 at Acetylcholinesterase was found to be 1.13 µM; in series [9], 5.74 µM; in series [12], 1.45 µM; on Cholinesterase it was 1.77 µM. Further, in series [3], the half-life at 2 µM was found to be 1.62 h. This compound showed a Vd in series [4] of 78 L/kg. Moreover, the solubility kinetic at 24 h, 250 µM in [5] is 242 µM (≈ 123 µg/mL). The concentration at 4 h in series [6] was determined as 310 ng/g. The concentration at 2 h in series [7] amounted to 70 ng/g. Also, in series [8], the AUC at 4 h was 290 ng·h/mL. The half-life at 5 µM in [10] and in [11] was greater than 1 h in each case. In addition, the concentration at 1 h in [13] was determined as 115 ng/g. In series [14], this compound had a Cmax of 208 ng/mL. Moreover, in series [15], the concentration at 0.5 h came to 95 ng/g. Moreover, the Ratio IC50 in the series listed under Rattus norvegicus came to 4. The compound also displayed a half-life in [16] of 20.8 h.
